Screening results deposited in PubChem by several laboratories.
Shown are actives, neighbours in structure and some others; about 4.3% of the full set was active somewhere.
APP 5'UTR act: activators of APP 5'UTR luciferase reporter, primary screen, SH-SY5Y cells. SH-SY5Y APP 5'UTR luciferase reporter, luminescence; zero percent = DMSO vehicle wells. activation, % at 2 µM. 1% of 190,000 active;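 active means activation above a set limit, based on mean plus 3 SD of controls, cut at about 140% in these data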
NF-kB expr up: activators of NF-kB expression in neurons, primary screen, cell-based, HTS. human neuronal cells, NF-kB reporter expression; hits give high values. fold change at 12.5 µM. 1.6% of 190,000 active. AID 1239, 2008; in the data active means fold change above about 3.3
FLuc inhib CS: firefly luciferase enzyme inhibitors, primary screen, artefact control for luciferase-based inhibitor screens, biochemical, luminescence, ATPLite; 10 min; inhibition, % at 10 µM; 1.5% of 200,000 active;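 active means inhibition above about 50% when tested at 10 µM, limit read from the data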
Target sequence (P08659 whole entry, looked up): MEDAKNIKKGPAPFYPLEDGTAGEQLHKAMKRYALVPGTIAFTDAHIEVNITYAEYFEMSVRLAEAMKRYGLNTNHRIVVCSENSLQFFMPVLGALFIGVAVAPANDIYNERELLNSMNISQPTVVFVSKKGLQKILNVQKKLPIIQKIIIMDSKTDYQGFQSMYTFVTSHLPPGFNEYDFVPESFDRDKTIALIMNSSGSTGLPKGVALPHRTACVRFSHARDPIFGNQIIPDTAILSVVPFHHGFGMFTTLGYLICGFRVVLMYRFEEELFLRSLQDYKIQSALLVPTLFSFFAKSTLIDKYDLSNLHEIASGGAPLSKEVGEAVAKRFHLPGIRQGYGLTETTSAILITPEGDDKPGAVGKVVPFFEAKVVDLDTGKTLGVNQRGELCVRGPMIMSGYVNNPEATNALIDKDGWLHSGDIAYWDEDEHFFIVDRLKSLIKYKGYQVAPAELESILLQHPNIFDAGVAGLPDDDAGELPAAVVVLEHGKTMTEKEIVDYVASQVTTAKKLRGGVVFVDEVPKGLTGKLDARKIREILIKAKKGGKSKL
FLuc act counter: FLuc activators, initial screening, artefact control for FLuc-dependent activation tests, biochemical, ATPlite luminescence; Luciferin 4-monooxygenase (Photinus pyralis), P08659; ATPlite luciferase biochemical, 10 min; 0 = ATP-free wells, 1 = DMSO control; activation factor at 10 µM; 200,000 tested, under 10 active;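 active means luciferase activation factor, scaled between plate controls, of at least 2 with compound at 10 µM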
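Material: Luciferase/luciferin reagent mix | Doses: Test compounds dosed from 2 mM stocks in 100% DMSO | Timing: 10 min incubation after luciferase reagent addition, room temperature | Measured by: Luminescence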
STAT1 activator: STAT1 signaling activators, primary screen, cell-based, HTS, luciferase reporter | NIH 3T3 STAT1-luciferase reporter, IFN-gamma, luminescence; 100% = IFN-gamma alone, no compound | activation (% of control), % at 5.5 µM | 2.6% of 200,000 active;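 active means activation above the screen-wide mean activation plus 3 SD, cut at about 130% in these data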;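 further: raw ratio to IFN-gamma control signal so 100% means no change and 0% no light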
SDO1 yeast rescue: growth rescue of sdo1-depleted yeast, primary screen, S. cerevisiae, bone marrow failure model; S. cerevisiae sdo1-depleted JHY4D growth rescue, OD600 30 h; hits give high values; pdr5 snq2 efflux-pump mutant strain; z-score at 10 µM; 0.21% of 140,000 active; AID 817, 2007;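 active means z-score above 3 at both the 24 hr and the 30 hr optical density reads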;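 further: z-score against mean and SD of all compound wells on the same plate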
* hit, by the source's call; x = no result shown.

SMILES | APP 5'UTR act | NF-kB expr up | FLuc inhib CS | FLuc act counter | STAT1 activator | SDO1 yeast rescue
Cc1cc(NC(=O)/C=C/c2ccccc2Cl)no1 | 83.0 | 1.96 | -2.2 | 1 | 135.4* | -1.46
COc1ccc2oc(=O)c(-c3ccccc3C(=O)N3CCOCC3)cc2c1 | -2.4 | 0.95 | -3.0 | 1 | 90.4 | 0.21
Cc1cc(C2=NNC(=NC3CC3)SC2)c(C)n1Cc1ccco1 | -46.7 | 0.36 | 95.8* | 0 | 52.6 | -1.13
Cc1ccc(OCC(=O)NNC(=O)C2CCN(c3nc(C)cc(C)n3)CC2)cc1 | 15.6 | 1.05 | -4.5 | 1 | 105.3 | 0.02
COC(=O)c1c(-c2ccccc2)csc1NC1=NS(=O)(=O)c2ccccc21 | 134.7 | 1.17 | 65.4* | 0.3 | 135.5* | 0.09
O=C(Nc1ccc2c(c1)OCCO2)c1cc2ccccc2o1 | 224.9* | 9.25* | 92.1* | 0.1 | 82.2 | x
CCN(CC)c1ccc(NC(=O)/C=C\c2ccccc2Cl)cc1 | 14.9 | 1.61 | 38.1 | 0.6 | 122.0 | -1.1
Cc1ccc(Nc2nc(NCc3ccco3)c3ccccc3n2)cc1 | 34.5 | 0.61 | 5.5 | 0.9 | 92.9 | x
O=C(Nc1ccc(Br)cc1)c1cnccn1 | 23.0 | 2.01 | 7.2 | 0.9 | 113.8 | -0.42
c1ccc(CCNc2nc(-c3ccccn3)cs2)cc1 | 122.4 | 4.1* | 24.6 | 0.8 | 142.4* | x
COc1ccccc1NCC(=O)n1nc(C)cc1C | 7.4 | 1.2 | 0.1 | 1 | 99.6 | x
O=C(NN=C1CCCCCCC1)c1ccccn1 | 170.0* | 1.84 | -2.8 | 1 | 118.7 | 2.1
CCCC(C)NC(=O)c1cc(Cl)ccc1OC (stereo unspecified) | 10.5 | 0.98 | -1.8 | 1 | 97.1 | -0.44
COc1cccc(-c2nc3ccccc3c(=O)o2)c1 | -4.2 | 1.68 | 52.5* | 0.5 | 95.6 | -0.28
COc1ccc(-c2cn3cc([N+](=O)[O-])ccc3n2)cc1OC | 32.6 | 1.52 | 21.2 | 0.8 | 119.7 | x
O=C1CCCC/C1=C/Nc1ccc(C(=O)O)cc1 | x | 1.3 | 0.6 | 1 | 100.5 | -0.34
C=CCNC(=S)Nc1ccc(Br)cc1F | 10.9 | 1.24 | -3.2 | 1 | 92.2 | -0.03
COc1ccc2nc3sc(C(=O)N4CCN(C)CC4)cc3cc2c1 | 17.7 | 1.59 | 3.2 | 1 | 108.6 | 0.51
N/C(=N\OC(=O)Cc1cccs1)c1ccccc1 | 23.6 | 2.3 | 23.6 | 0.8 | 137.4* | -0.18
O=c1[nH]c(SCc2cccc(Cl)c2)nc2[nH]ncc12 | 16.4 | 0.77 | -2.6 | 1 | 99.6 | x
C/C(=N\NC(=O)c1nn(C)c(C)c1Br)c1cccc(NC(=O)c2ccoc2C)c1 | 59.4 | 1.49 | 20.2 | 0.8 | 150.4* | 1.02
C=CCNc1ncnc2c1cnn2-c1cccc(C)c1 | 211.9* | 4.97* | 41.7 | 0.6 | 141.5* | -0.06
CC(=O)Nc1sc2c(c1C#N)CCCC2 | 9.3 | 1 | -5.0 | 1.1 | 103.3 | -0.63
COc1cc(/C=C/C(=O)CC(=O)/C=C/c2ccc(O)c(OC)c2)ccc1O | -11.0 | 7.39* | -0.4 | 1 | 99.1 | -0.29
Cc1cc(NC(=O)/C=C/c2ccccc2)no1 | 72.8 | 3.24 | 32.5 | 0.7 | 130.0* | 1.7
SMILES | APP 5'UTR act | NF-kB expr up | FLuc inhib CS | FLuc act counter | STAT1 activator | SDO1 yeast rescue
N#C/C(=C(/O)COC(=O)CSc1ccc2ccccc2c1)c1nc2ccccc2[nH]1 | 8.2 | 3.46* | 0.5 | 1 | 101.7 | 1
CCCn1c(NC(=O)c2cccc(S(=O)(=O)N3CCCC3)c2)nc2ccccc21 | -24.9 | 0.3 | -4.7 | 1 | 88.5 | -1.02
c1ccc(-c2noc(-c3cccnc3)n2)nc1 | 75.0 | 1.84 | 31.0 | 0.7 | 128.8* | 0.36
COc1cccc(-c2nc(-c3ccccc3)no2)c1 | 128.1 | 7.26* | 45.8 | 0.5 | 149.5* | -0.99
O=C(CSCCO)Nc1ccc(C2CCCCC2)cc1 | 54.3 | 2.29 | 16.1 | 0.8 | 123.0 | -1.23
COCCCn1c(SCC(=O)N2CCCC(C)C2)nnc1-c1ccco1 (stereo unspecified) | 2.5 | 1.1 | -3.0 | 1 | 94.1 | 0.97
CC(C)(CNC(=O)c1cc2ccccc2o1)N1CCOCC1 | 12.3 | 1.2 | -9.0 | 1.1 | 105.0 | -0.4
Cc1c(C(=O)Nc2ccccn2)oc2ccccc12 | 152.8* | 4.52* | 45.0 | 0.6 | 123.7 | -0.67
CC(C)(C)OC(=O)CC[C@@H](C(=O)N1CCN(C(=O)OC(C)(C)C)CC1)n1cc(C(Cc2ccc(O)cc2)NC(=O)OC(C)(C)C)nn1 (stereo partly specified) | 1.3 | 0.47 | -4.3 | 1 | 106.7 | x
COC(=O)Nc1nnc(-c2ccccc2Cl)s1 | 52.7 | 2.39 | 55.0* | 0.4 | 126.9 | 0.21
CCc1ccc2nc3sc(C(=O)O)cc3cc2c1 | 12.8 | 1.82 | 67.7* | 0.3 | 117.7 | x
COC(=O)Cn1c(O)c(N=NC(=O)c2ccc3c(c2)OCO3)c2ccccc21 | 18.2 | 1.69 | 75.6* | 0.2 | 97.3 | x
O=C(CCC1CCCC1)Nc1ccc([N+](=O)[O-])cn1 | 17.3 | 1.56 | -2.0 | 1 | 115.0 | -0.95
Cc1ccc(SCc2cn3cccnc3n2)cc1 | 35.5 | 1.44 | 12.3 | 0.9 | 115.2 | 0.9
CC(=O)c1c(C)[nH]c(C(=O)Nc2cccc(S(=O)(=O)N(C)c3ccccc3)c2)c1C | -3.5 | 0.56 | -8.7 | 1.1 | 89.0 | x
CCOC(=O)c1sc(-c2ccc(Br)cc2)cc1N | 77.0 | 2.5 | 13.0 | 0.9 | 137.3* | -1.59
O=C(O)c1cc([N+](=O)[O-])ccc1C(=O)Nc1ccccc1 | -9.7 | 1.08 | -4.1 | 1 | 99.3 | 1.28
Cc1cccc(-n2nnc3c(=O)n(CC(=O)Nc4cc(C)on4)cnc32)c1 | -10.0 | 1.45 | -5.1 | 1.1 | 96.6 | x
CCN(CC)c1ccc2cc(C(=O)Nc3cccnc3N3CCOCC3)c(=O)oc2c1 | x | x | -7.0 | 1.1 | x | x
Cc1c(C)c(C)c(S(=O)(=O)N2CCNCC2)c(C)c1C | 0.3 | 1.19 | -8.4 | 1.1 | 103.3 | x
Cc1ccc(-c2nnc(Cc3ccc([N+](=O)[O-])cc3)o2)cc1 | 147.0* | 2.72 | 7.7 | 0.9 | 104.8 | x
Nc1ccc2oc(-c3cccc(Br)c3)nc2c1 | 16.9 | 3.01 | 24.7 | 0.8 | 145.7* | -1.44
CN(CCC#N)C(=O)COC(=O)c1ccccc1OCc1ccccc1Cl | -0.2 | 1.46 | -10.8 | 1.1 | 97.1 | x
O=C1CCCc2nc3c(cc21)C(O)Oc1ccccc1-3 (stereo unspecified) | 9.8 | x | -1.4 | 1 | 104.9 | x
CCOC(=O)CNC(=O)c1ccc(Cl)s1 | 14.7 | 1.08 | -1.1 | 1 | 101.9 | x
COC(=O)c1cccc(S(=O)(=O)N2CCCC2)c1 | -8.4 | 1.12 | -3.5 | 1 | 90.8 | 0.51
